Experimental data published in ChEMBL document CHEMBL4680175, “Sulfonamide-based ring-fused analogues for CAN508 as novel carbonic anhydrase inhibitors endowed with antitumor activity: Design, synthesis, and in vitro biological evaluation” (Eur J Med Chem, 2020).
Active and inactive are the calls of the source. The rule behind the calls is not given here.

Columns and labels:
HOP-92 = experiment: Antitumor activity against human HOP92 cells assessed as cell growth inhibition at 10 uM incubated for 48 hrs by sulforhodamine B assay; type: functional; conditions: read-out: GI
How it was run: (§1)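 NCI Drug Evaluation Branch protocol: primary single-dose screen at 10 μM across a 57-line human cancer panel. Drug exposure is 48 h. Cell growth and viability are read by sulforhodamine B assay. Data are given as a mean graph of percent growth of treated cells and reported as percentage growth inhibition (GI%).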

NCI/ADR-RES = experiment: Antitumor activity against human NCI/ADR-RES cells assessed as cell growth inhibition at 10 uM incubated for 48 hrs by sulforhodamine B assay; type: functional, cell-based; how it was run: as §1
MCF7 [1] = experiment: Induction of cell cycle arrest in human MCF7 cells assessed as fold increase in apoptotic cells at sub-G1 phase at IC50 concentration incubated for 24 hrs by PI/RNase staining based flow cytometric analysis relative to control; type: functional
How it was run: (§2)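 Cells were washed in ice-cold PBS, fixed in ice-cold 70% ethanol, treated with 100 µg/mL RNase and stained with 40 µg/mL PI. DNA content was read by flow cytometry, with sub-G1 compared against control.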

Carbonic anhydrase 9 = Carbonic anhydrase 9 (Homo sapiens, UniProt Q16790); experiment: Inhibition of recombinant human carbonic anhydrase 9 preincubated with enzyme for 15 mins by phenol red dye based stopped flow CO2 hydrase assay
MCF7 [2] = experiment: Induction of cell cycle arrest in human MCF7 cells assessed as accumulation at G2/M phase at IC50 concentration incubated for 24 hrs by PI/RNase staining based flow cytometric analysis; type: functional; how it was run: as §2
SN12C = experiment: Antitumor activity against human SN12C cells assessed as cell growth inhibition at 10 uM incubated for 48 hrs by sulforhodamine B assay; type: functional; conditions: read-out: GI; how it was run: as §1
[3] = target: Cyclin-dependent kinase 2/cyclin E1 (Homo sapiens, UniProt P24941); experiment: Inhibition of CDK2/cyclin E (unknown origin) expressed in baculovirus infected Sf21 insect cells using histone H1 as substrate in presence of [gamma33P]ATP
MDA-MB-468 [4] = experiment: Potency index, ratio of staurosporine IC50 to compound IC50 for antiproliferative activity against human MDA-MB-468 cells measured after 48 hrs under CoCl2-induced hypoxic condition by MTT assay; type: functional
MCF7 [5] = experiment: Antiproliferative activity against human MCF7 cells measured after 48 hrs under normoxic condition by MTT assay; type: functional, cell-based; conditions: MCF7, 48 h
MDA-MB-468 [6] = experiment: Antitumor activity against human MDA-MB-468 cells assessed as cell growth inhibition at 10 uM incubated for 48 hrs by sulforhodamine B assay; type: functional; conditions: read-out: GI; how it was run: as §1
NCI-H522 = experiment: Antitumor activity against human NCI-H522 cells assessed as cell growth inhibition at 10 uM incubated for 48 hrs by sulforhodamine B assay; type: functional; conditions: read-out: GI; how it was run: as §1
NCI-H226 = experiment: Antitumor activity against human NCI-H226 assessed as cell growth inhibition at 10 uM incubated for 48 hrs by sulforhodamine B assay; type: functional; conditions: read-out: GI; how it was run: as §1
Carbonic anhydrase 2 = Carbonic anhydrase 2 (Homo sapiens, UniProt P00918); experiment: Inhibition of recombinant human carbonic anhydrase 2 preincubated with enzyme for 15 mins by phenol red dye based stopped flow CO2 hydrase assay
MDA-MB-468 [7] = experiment: Potency index, ratio of staurosporine IC50 to compound IC50 for antiproliferative activity against human MDA-MB-468 cells measured after 48 hrs under normoxic condition by MTT assay; type: functional
MDA-MB-468 [8] = experiment: Antiproliferative activity against human MDA-MB-468 cells measured after 48 hrs under normoxic condition by MTT assay; type: functional, cell-based; conditions: MDA-MB-468, 48 h
MCF7 [9] = experiment: Induction of apoptosis in human MCF7 cells assessed as fold increase in apoptotic cells by Annexin V-FITC/propidium iodide staining based flow cytometric analysis relative to control; type: functional
MCF7 [10] = experiment: Potency index, ratio of staurosporine IC50 to compound IC50 for antiproliferative activity against human MCF7 cells measured after 48 hrs under CoCl2-induced hypoxic condition by MTT assay; type: functional
MCF7 [11] = experiment: Antiproliferative activity against human MCF7 cells measured after 48 hrs under CoCl2-induced hypoxic condition by MTT assay; type: functional, cell-based; conditions: MCF7, 48 h
MCF7 [12] = experiment: Antitumor activity against human MCF7 cells assessed as cell growth inhibition at 10 uM incubated for 48 hrs by sulforhodamine B assay; type: functional; conditions: read-out: GI; how it was run: as §1
Carbonic anhydrase 1 = Carbonic anhydrase 1 (Homo sapiens, UniProt P00915); experiment: Inhibition of recombinant human carbonic anhydrase 1 preincubated with enzyme for 15 mins by phenol red dye based stopped flow CO2 hydrase assay
MCF7 [13] = experiment: Induction of apoptosis in human MCF7 cells assessed as early apoptotic cells by Annexin V-FITC/propidium iodide staining based flow cytometric analysis (reference value: 0.47 %); type: functional
RXF 393 = experiment: Antitumor activity against human RXF 393 cells assessed as cell growth inhibition at 10 uM incubated for 48 hrs by sulforhodamine B assay; type: functional; conditions: read-out: GI; how it was run: as §1
MCF7 [14] = experiment: Potency index, ratio of staurosporine IC50 to compound IC50 for antiproliferative activity against human MCF7 cells measured after 48 hrs under normoxic condition by MTT assay; type: functional
MCF7 [15] = experiment: Induction of apoptosis in human MCF7 cells assessed as late apoptotic cells by Annexin V-FITC/propidium iodide staining based flow cytometric analysis (reference value: 0.29 %); type: functional
T47D = experiment: Antitumor activity against human T-47D cells assessed as cell growth inhibition at 10 uM incubated for 48 hrs by sulforhodamine B assay; type: functional; conditions: read-out: GI
How it was run: (§3)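 NCI one-dose screen: 57-cell-line panel exposed at 10 μM for 48 h, Drug Evaluation Branch protocol. Growth and viability read by sulforhodamine B; data given as percent growth inhibition from the mean-graph of percent growth of treated cells.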

A498 = experiment: Antitumor activity against human A498 cells assessed as cell growth inhibition at 10 uM incubated for 48 hrs by sulforhodamine B assay; type: functional; conditions: read-out: GI; how it was run: as §1
IGROV-1 = experiment: Antitumor activity against human IGROV1 cells assessed as cell growth inhibition at 10 uM incubated for 48 hrs by sulforhodamine B assay; type: functional; conditions: read-out: GI; how it was run: as §1
CDK9/cyclin T1 = CDK9/cyclin T1 (Homo sapiens, UniProt P50750); experiment: Inhibition of human full-length N-terminal GST/His6-tagged CDK9 (1 to 372 residues)/His6-tagged Cyclin-T1 (1 to 726 residues) expressed in sf9 cells using (YSPTSPS)2KK peptide as substrate in presence of [gamma33P]ATP
MDA-MB-468 [16] = experiment: Antiproliferative activity against human MDA-MB-468 cells measured after 48 hrs under CoCl2-induced hypoxic condition by MTT assay; type: functional, cell-based; conditions: MDA-MB-468, 48 h
UO-31 = experiment: Antitumor activity against human UO-31 cells assessed as cell growth inhibition at 10 uM incubated for 48 hrs by sulforhodamine B assay; type: functional; conditions: read-out: GI; how it was run: as §3
MCF7 [17] = experiment: Induction of cell cycle arrest in human MCF7 cells assessed as decrease in S phase population at IC50 concentration incubated for 24 hrs by PI/RNase staining based flow cytometric analysis; type: functional; how it was run: as §2
NCI-H322M = experiment: Antitumor activity against human NCI-H322M cells assessed as cell growth inhibition at 10 uM incubated for 48 hrs by sulforhodamine B assay; type: functional; conditions: read-out: GI; how it was run: as §1
CCRF-CEM = experiment: Antitumor activity against human CCRF-CEM cells assessed as cell growth inhibition at 10 uM incubated for 48 hrs by sulforhodamine B assay; type: functional; conditions: read-out: GI; how it was run: as §1
KM12 = experiment: Antitumor activity against human KM12 cells assessed as cell growth inhibition at 10 uM incubated for 48 hrs by sulforhodamine B assay; type: functional; conditions: read-out: GI; how it was run: as §1
Carbonic anhydrase 12 = Carbonic anhydrase 12 (Homo sapiens, UniProt O43570); experiment: Inhibition of recombinant human carbonic anhydrase 12 preincubated with enzyme for 15 mins by phenol red dye based stopped flow CO2 hydrase assay
MCF7 [18] = experiment: Induction of apoptosis in human MCF7 cells assessed as necrotic cells by Annexin V-FITC/propidium iodide staining based flow cytometric analysis (reference value: 1.3 %); type: functional

Chain of Carbonic anhydrase 1 (P00915 whole entry): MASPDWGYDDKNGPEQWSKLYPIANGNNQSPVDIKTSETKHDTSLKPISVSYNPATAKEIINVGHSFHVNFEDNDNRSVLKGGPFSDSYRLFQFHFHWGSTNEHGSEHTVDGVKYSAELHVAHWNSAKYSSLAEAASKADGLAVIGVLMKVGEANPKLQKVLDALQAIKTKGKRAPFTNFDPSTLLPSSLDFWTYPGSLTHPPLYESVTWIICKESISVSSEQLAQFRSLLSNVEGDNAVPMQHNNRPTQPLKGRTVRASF
Chain of CDK9/cyclin T1 (O60563 whole entry, the tested form may be a part): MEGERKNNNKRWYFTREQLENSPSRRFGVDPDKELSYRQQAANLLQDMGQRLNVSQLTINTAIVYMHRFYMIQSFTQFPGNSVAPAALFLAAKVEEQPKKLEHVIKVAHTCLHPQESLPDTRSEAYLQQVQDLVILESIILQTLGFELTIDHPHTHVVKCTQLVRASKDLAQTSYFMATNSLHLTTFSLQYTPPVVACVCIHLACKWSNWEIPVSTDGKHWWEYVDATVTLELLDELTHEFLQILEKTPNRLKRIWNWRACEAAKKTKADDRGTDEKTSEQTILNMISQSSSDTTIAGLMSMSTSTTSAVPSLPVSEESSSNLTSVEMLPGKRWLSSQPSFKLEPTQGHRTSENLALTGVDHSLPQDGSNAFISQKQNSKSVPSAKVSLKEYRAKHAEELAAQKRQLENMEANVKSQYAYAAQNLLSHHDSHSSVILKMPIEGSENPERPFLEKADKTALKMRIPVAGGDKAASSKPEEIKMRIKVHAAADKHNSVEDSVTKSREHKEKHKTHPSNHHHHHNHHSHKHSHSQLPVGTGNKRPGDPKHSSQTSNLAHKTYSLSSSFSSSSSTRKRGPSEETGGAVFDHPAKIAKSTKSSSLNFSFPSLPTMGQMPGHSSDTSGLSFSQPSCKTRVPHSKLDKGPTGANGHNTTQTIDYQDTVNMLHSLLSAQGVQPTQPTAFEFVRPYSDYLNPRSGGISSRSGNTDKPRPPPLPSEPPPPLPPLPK
Chain of CDK9/cyclin T1 (P50750 whole entry, the tested form may be a part): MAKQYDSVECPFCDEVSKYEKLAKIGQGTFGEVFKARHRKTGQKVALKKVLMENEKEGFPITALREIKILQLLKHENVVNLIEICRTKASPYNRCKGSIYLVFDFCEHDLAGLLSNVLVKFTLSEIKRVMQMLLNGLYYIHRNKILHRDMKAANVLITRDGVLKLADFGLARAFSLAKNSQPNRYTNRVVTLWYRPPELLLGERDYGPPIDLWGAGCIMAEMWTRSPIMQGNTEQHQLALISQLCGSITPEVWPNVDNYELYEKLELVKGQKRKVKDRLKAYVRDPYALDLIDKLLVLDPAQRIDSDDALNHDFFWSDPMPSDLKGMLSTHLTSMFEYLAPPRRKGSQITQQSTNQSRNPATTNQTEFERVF
Chain of Carbonic anhydrase 12 (O43570 whole entry): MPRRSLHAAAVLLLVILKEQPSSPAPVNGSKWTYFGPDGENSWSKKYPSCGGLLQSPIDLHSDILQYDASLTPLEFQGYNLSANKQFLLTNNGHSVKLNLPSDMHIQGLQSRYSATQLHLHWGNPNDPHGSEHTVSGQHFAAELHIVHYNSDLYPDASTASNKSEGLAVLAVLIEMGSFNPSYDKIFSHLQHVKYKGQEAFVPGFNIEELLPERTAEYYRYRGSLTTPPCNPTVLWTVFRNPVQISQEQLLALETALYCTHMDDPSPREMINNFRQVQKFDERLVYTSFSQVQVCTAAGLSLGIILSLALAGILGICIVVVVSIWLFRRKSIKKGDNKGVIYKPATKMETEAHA

- Ki (Carbonic anhydrase 9): 33.5 nM
- IC50 [3]: > 12.5 µM
- IC50 (MCF7 [5]): 660 nM
- Ki (Carbonic anhydrase 2): 922 nM
- IC50 (MDA-MB-468 [8]): 1890 nM
- IC50 (MCF7 [11]): 960 nM
- Ki (Carbonic anhydrase 1): 2680 nM
- IC50 (CDK9/cyclin T1): > 12.5 µM
- IC50 (MDA-MB-468 [16]): 1070 nM
- Ki (Carbonic anhydrase 12): 39.4 nM
SMILES: N#Cc1c(-c2ccccc2)nc2c(/N=N/c3ccc(S(N)(=O)=O)cc3)c(N)nn2c1N
- inhibition of growth at 10 µM (HOP-92): 27%
- Activity (NCI/ADR-RES): inactive
- fold change (FC) (MCF7 [1]): 7
- Activity (MCF7 [2]): Active
- inhibition of growth at 10 µM (SN12C): 24%
- Ratio IC50 (MDA-MB-468 [4]): 6
- inhibition of growth at 10 µM (MDA-MB-468 [6]): 58%
- inhibition of growth at 10 µM (NCI-H522): 54%
- inhibition of growth at 10 µM (NCI-H226): 24%
- Ratio IC50 (MDA-MB-468 [7]): 2.3
- fold change (FC) (MCF7 [9]): 26
- Ratio IC50 (MCF7 [10]): 9
- inhibition of growth at 10 µM (MCF7 [12]): 60%
- Activity (MCF7 [13]): 8.46%
- inhibition of growth at 10 µM (RXF 393): 42%
- Ratio IC50 (MCF7 [14]): 5
- Activity (MCF7 [15]): 16.94%
- inhibition of growth at 10 µM (T47D): 26%
- inhibition of growth at 10 µM (A498): 30%
- inhibition of growth at 10 µM (IGROV-1): 35%
- inhibition of growth at 10 µM (UO-31): 25%
- Activity (MCF7 [17]): Active
- inhibition of growth at 10 µM (NCI-H322M): 21%
- inhibition of growth at 10 µM (CCRF-CEM): 21%
- inhibition of growth at 10 µM (KM12): 50%
- Activity (MCF7 [18]): 2.64%
